{"source": "ChEMBL document CHEMBL1671655", "about": "“Anidulafungin is fungicidal and exerts a variety of postantifungal effects against Candida albicans, C. glabrata, C. parapsilosis, and C. krusei isolates” (2009)", "key": {"Candida parapsilosis [1]": {"test_system": "Candida parapsilosis", "assay": "Fungicidal activity against Candida parapsilosis isolate 1 assessed as log reduction in bacterial count at MIC after drug exposure for 1 hr followed by washout measured after 48 hrs in the absence of drug by PAFE study", "format": "functional", "settings": "Lodderomyces parapsilosis", "how_it_was_run": "(§1)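 Inoculum about 1 x 10^5 to 5 x 10^5 CFU/ml in RPMI 1640 (MOPS, pH 7.0) with drug, shaken at 35°C for 1 h. Cells were then washed and centrifuged at 1,400 x g for 10 min (3 cycles) and resuspended in warm drug-free RPMI. Samples plated on SDA at 0, 2, 4, 8, 12, 24 and 48 h; CFU counted after 48 h at 35°C. Run twice per isolate; means.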"}, "Nakaseomyces glabratus [2]": {"test_system": "Nakaseomyces glabratus", "assay": "Antifungal activity against Candida glabrata isolate 3 assessed as time period for bacterial growth inhibition at 4 times MIC after 1 hr drug exposure", "format": "functional", "how_it_was_run": "(§2)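 Inoculum of about 1 x 10^5 to 5 x 10^5 CFU/ml in MOPS-buffered RPMI (pH 7.0), shaken at 35°C and exposed to drug for 1 h. Cells then washed and centrifuged three times and resuspended in drug-free warm RPMI. Samples plated on SDA at 0, 2, 4, 8, 12, 24 and 48 h, with CFU counted after 48 h at 35°C. Run twice per isolate; values are means.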"}, "Candida parapsilosis [3]": {"test_system": "Candida parapsilosis", "assay": "Antifungal activity against Candida parapsilosis isolate A assessed as cell wall damage at 4 times MIC by Transmission electron microscopy", "format": "functional, organism-based", "how_it_was_run": "(§3)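 Cells recovered 8 h after a 1-h drug exposure were grown on SDA for 24 h at 35°C. Colonies fixed at 4°C in 0.1 M cacodylate (pH 7.2) with 2% glutaraldehyde and 2% paraformaldehyde, ethanol-dehydrated and embedded in Lowicryl K4M. Thin sections examined by transmission EM.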"}, "Candida albicans [4]": {"test_system": "Candida albicans", "assay": "Antifungal activity against Candida albicans ATCC 90028 assessed as time period for bacterial growth inhibition at 4 times MIC after 1 hr drug exposure", "format": "functional", "how_it_was_run": "as §2"}, "Candida parapsilosis [5]": {"test_system": "Candida parapsilosis", "assay": "Fungicidal activity against Candida parapsilosis isolate A assessed as log reduction in bacterial count at 4 times MIC after 48 hrs by time-kill analysis", "format": "functional", "settings": "Lodderomyces parapsilosis", "how_it_was_run": "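Isolates subcultured twice on SDA, then suspended to 0.5 McFarland and diluted into RPMI 1640 (MOPS, pH 7.0) with or without anidulafungin, giving about 1 x 10^5 to 5 x 10^5 CFU/ml. Tubes were shaken at 35°C. Samples were taken at 0, 2, 4, 8, 12, 24 and 48 h, serially diluted 10-fold, plated on SDA, and CFU counted after 48 h at 35°C. Each isolate was run twice; mean values.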"}, "Candida parapsilosis [6]": {"test_system": "Candida parapsilosis", "assay": "Increase in susceptibility to SDS in Candida parapsilosis isolate 1 assessed as cell wall damage at MIC after 1 hr relative to control", "format": "functional, organism-based", "how_it_was_run": "(§4)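 Cells recovered 8 h after a 1-h drug exposure were grown in YPD with 1% glucose to exponential phase and adjusted to OD599 0.1. Undiluted culture and 10-fold serial dilutions were spotted onto YPD plates containing SDS (0.01 to 0.04%), then incubated 72 h at 30°C. Growth compared with unexposed control cells; triplicate.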"}, "Candida albicans [7]": {"test_system": "Candida albicans", "assay": "Fungicidal activity against Candida albicans ATCC 90028 assessed as log reduction in bacterial count at 16 times MIC after drug exposure for 1 hr followed by washout measured after 48 hrs in the absence of drug by PAFE study", "format": "functional", "how_it_was_run": "as §2"}, "Nakaseomyces glabratus [8]": {"test_system": "Nakaseomyces glabratus", "assay": "Antifungal activity against Candida glabrata isolate 1 by CLSI M27-A3 broth microdilution method", "format": "functional", "how_it_was_run": "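CLSI M27-A3 broth microdilution in RPMI 1640 buffered to pH 7.0 with MOPS. Starting inoculum 0.5 x 10^3 to 2.5 x 10^3 cells/ml, incubated at 35°C. MIC read as the lowest concentration giving >50% growth reduction versus control. Each isolate tested on at least three occasions.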"}, "Nakaseomyces glabratus [9]": {"test_system": "Nakaseomyces glabratus", "assay": "Antifungal activity against Candida glabrata isolate 1 coincubated with mouse J774 macrophages assessed as macrophage induced bacterial cell killing at 4 times MIC (reference value: 12 +/- 10 %)", "format": "functional"}, "Candida parapsilosis [10]": {"test_system": "Candida parapsilosis", "assay": "Fungicidal activity against Candida parapsilosis isolate S assessed as log reduction in bacterial count at MIC after drug exposure for 1 hr followed by washout measured after 48 hrs in the absence of drug by PAFE study", "format": "functional", "settings": "Lodderomyces parapsilosis", "how_it_was_run": "as §1"}, "Candida albicans [11]": {"test_system": "Candida albicans", "assay": "Increase in susceptibility to SDS in Candida albicans isolate 1 assessed as cell wall damage at 16 times MIC after 1 hr relative to control", "format": "functional, organism-based", "how_it_was_run": "as §4"}, "Candida albicans [12]": {"test_system": "Candida albicans", "assay": "Antifungal activity against Candida albicans isolate 1 assessed as cell wall damage at MIC by Transmission electron microscopy", "format": "functional, organism-based", "how_it_was_run": "as §3"}, "Nakaseomyces glabratus [13]": {"test_system": "Nakaseomyces glabratus", "assay": "Fungicidal activity against Candida glabrata isolate 2 assessed as log reduction in bacterial count at 16 times MIC after drug exposure for 1 hr followed by washout measured after 48 hrs in the absence of drug by PAFE study", "format": "functional", "how_it_was_run": "(§5)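 Starting inoculum ~1 x 10^5 to 5 x 10^5 CFU/ml in MOPS-buffered RPMI 1640 (pH 7.0) with drug at multiples of the CLSI M27-A3 MIC. After 1 h at 35°C, cells washed and centrifuged three times at 1,400 x g for 10 min, then resuspended in warm drug-free RPMI. Shaken at 35°C and plated on SDA at 0–48 h; CFU counted after 48 h. Run twice per isolate; means.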"}, "Candida parapsilosis [14]": {"test_system": "Candida parapsilosis", "assay": "Fungicidal activity against Candida parapsilosis isolate 1 assessed as log reduction in bacterial count at 4 times MIC after drug exposure for 1 hr followed by washout measured after 48 hrs in the absence of drug by PAFE study", "format": "functional", "settings": "Lodderomyces parapsilosis", "how_it_was_run": "as §1"}, "Candida parapsilosis [15]": {"test_system": "Candida parapsilosis", "assay": "Antifungal activity against Candida parapsilosis isolate 1 coincubated with mouse J774 macrophages assessed as macrophage induced bacterial cell killing at 4 times MIC (reference value: 22 +/- 12 %)", "format": "functional"}, "Candida parapsilosis [16]": {"test_system": "Candida parapsilosis", "assay": "Increase in susceptibility to SDS in Candida parapsilosis isolate A assessed as cell wall damage at 4 times MIC after 1 hr relative to control", "format": "functional, organism-based", "how_it_was_run": "as §4"}, "Candida parapsilosis [17]": {"test_system": "Candida parapsilosis", "assay": "Antifungal activity against Candida parapsilosis by NCCLS M27A broth microdilution method", "format": "functional", "settings": "Lodderomyces parapsilosis"}, "Candida albicans [18]": {"test_system": "Candida albicans", "assay": "Antifungal activity against Candida albicans ATCC 90028 assessed as time period for bacterial growth inhibition at 16 times MIC after 1 hr drug exposure", "format": "functional", "how_it_was_run": "as §2"}, "Candida albicans [19]": {"test_system": "Candida albicans", "assay": "Fungicidal activity against Candida albicans isolate S assessed as log reduction in bacterial count at 16 times MIC after drug exposure for 1 hr followed by washout measured after 48 hrs in the absence of drug by PAFE study", "format": "functional", "how_it_was_run": "as §5"}, "Candida parapsilosis [20]": {"test_system": "Candida parapsilosis", "assay": "Fungicidal activity against Candida parapsilosis isolate A assessed as log reduction in bacterial count at 16 times MIC after drug exposure for 1 hr followed by washout measured after 48 hrs in the absence of drug by PAFE study", "format": "functional", "settings": "Lodderomyces parapsilosis", "how_it_was_run": "as §1"}, "Candida albicans [21]": {"test_system": "Candida albicans", "assay": "Fungicidal activity against Candida albicans isolate S assessed as log reduction in bacterial count at 4 times MIC after drug exposure for 1 hr followed by washout measured after 48 hrs in the absence of drug by PAFE study", "format": "functional", "how_it_was_run": "as §5"}, "Candida parapsilosis [22]": {"test_system": "Candida parapsilosis", "assay": "Increase in susceptibility to calcofluor white in Candida parapsilosis isolate 1 assessed as cell wall damage at 4 times MIC after 1 hr relative to control", "format": "functional, organism-based", "how_it_was_run": "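Candida given a 1-h anidulafungin pulse in MOPS-buffered RPMI 1640 (pH 7.0) at 35°C, washed three times by centrifugation, and regrown drug-free. Cells collected 8 h later, grown in YPD with 1% glucose to exponential phase, and set to OD599 0.1. Undiluted culture and 10-fold dilutions (4 µl) spotted on YPD plates with calcofluor white, then 30°C for 72 h. Triplicate; compared with no-drug cells.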"}}, "note": "Calls of active or inactive are those of the source. The rule behind the calls is not given here. Starred links: 1 amine or outer side, 2 acyl side, 3 side chain; linkers in the order of their positions; H or OH if unused. Positions of bridges follow the written chain, without caps; N, C: chain ends. Non-standard residues stand in square brackets, D forms with d. Residues, ends and D or L forms follow the SMILES beside them. *: point of attachment. pTerphenylCO(4''-OnC5H11) = CCCCCOc1ccc(-c2ccc(-c3ccc(C(=O)*)cc3)cc2)cc1; Orn(4R-OH,5R-OH) = O=C([C@H](C[C@@H](O)[C@@H](O)N[*:3])N[*:1])[*:2]; hTyr(3S-OH,4S-OH) = N[C@H](C(=O)O)[C@H](O)[C@@H](O)c1ccc(O)cc1; Pro(3S-OH,4S-Me) = C[C@H]1CN[C@H](C(=O)O)[C@H]1O; Hyp = O=C(O)[C@@H]1C[C@@H](O)CN1", "data": [{"smiles": "CCCCCOc1ccc(-c2ccc(-c3ccc(C(=O)N[C@H]4C[C@@H](O)[C@@H](O)NC(=O)[C@@H]5[C@@H](O)[C@@H](C)CN5C(=O)[C@H]([C@@H](C)O)NC(=O)[C@H]([C@H](O)[C@@H](O)c5ccc(O)cc5)NC(=O)[C@@H]5C[C@@H](O)CN5C(=O)[C@H]([C@@H](C)O)NC4=O)cc3)cc2)cc1", "note": "[ANIDULAFUNGIN] ({pTerphenylCO(4''-OnC5H11)}-[Orn(4R-OH,5R-OH)]T[Hyp][hTyr(3S-OH,4S-OH)]T[Pro(3S-OH,4S-Me)]; lactam 1-C)", "values": [{"measurement": "log reduction", "setting": "Candida parapsilosis [1]", "result": 0.81}, {"measurement": "Time", "setting": "Nakaseomyces glabratus [2]", "result": 8, "unit": "h"}, {"measurement": "Activity", "setting": "Candida parapsilosis [3]", "result": "Active"}, {"measurement": "Time", "setting": "Candida albicans [4]", "result": 8, "unit": "h"}, {"measurement": "log reduction", "setting": "Candida parapsilosis [5]", "result": 3.19, "unit": "log CFU/ml"}, {"measurement": "Activity", "setting": "Candida parapsilosis [6]", "result": "Active"}, {"measurement": "log reduction", "setting": "Candida albicans [7]", "result": 2.14}, {"measurement": "MIC", "setting": "Nakaseomyces glabratus [8]", "result": 0.06, "unit": "µg/mL"}, {"measurement": "inhibition (INH)", "setting": "Nakaseomyces glabratus [9]", "result": 33, "unit": "%"}, {"measurement": "log reduction", "setting": "Candida parapsilosis [10]", "result": 0.41}, {"measurement": "Activity", "setting": "Candida albicans [11]", "result": "Active"}, {"measurement": "Activity", "setting": "Candida albicans [12]", "result": "Active"}, {"measurement": "log reduction", "setting": "Nakaseomyces glabratus [13]", "result": 2.92}, {"measurement": "log reduction", "setting": "Candida parapsilosis [14]", "result": 2.46}, {"measurement": "inhibition (INH)", "setting": "Candida parapsilosis [15]", "result": 27, "unit": "%"}, {"measurement": "Activity", "setting": "Candida parapsilosis [16]", "result": "Active"}, {"measurement": "MIC90", "setting": "Candida parapsilosis [17]", "result": 2, "unit": "µg/mL"}, {"measurement": "Time", "setting": "Candida albicans [18]", "result": 8, "unit": "h"}, {"measurement": "log reduction", "setting": "Candida albicans [19]", "result": 2.52, "unit": "log CFU/ml"}, {"measurement": "log reduction", "setting": "Candida parapsilosis [20]", "result": 3.47}, {"measurement": "log reduction", "setting": "Candida albicans [21]", "result": 2.09, "unit": "log CFU/ml"}, {"measurement": "Activity", "setting": "Candida parapsilosis [22]", "result": "Active"}]}]}
